Hsp70 act: switches on Hsp70 transcription. HeLa Hsp70 promoter luciferase reporter, luminescence; scaled: vehicle 0, proteasome-inhibitor control 100%. activation, % at 10 µM. 200,000 tested, 0.04% active. AID 1203;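 active = activation above the mean across all tested compounds plus 3 SD, cutoff set per campaign, cut at about 5.5% in these data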;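 also: 100% = MG132 at 30 µM as the positive control and 0% = DMSO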
Rad51 HR inh: Rad51 (human) homologous recombination inhibition | AID 1385 | Q06609 | inhibition, % at 10 µM | hRad51 DNA strand exchange, fluorescence dequenching | 200,000 tested, 0.085% active;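 active = inhibition above 40% at the single screening dose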;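 also: 0% = DMSO control wells and 100% = blanks with heterologous ssDNA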
Target sequence (Q06609 whole entry, looked up): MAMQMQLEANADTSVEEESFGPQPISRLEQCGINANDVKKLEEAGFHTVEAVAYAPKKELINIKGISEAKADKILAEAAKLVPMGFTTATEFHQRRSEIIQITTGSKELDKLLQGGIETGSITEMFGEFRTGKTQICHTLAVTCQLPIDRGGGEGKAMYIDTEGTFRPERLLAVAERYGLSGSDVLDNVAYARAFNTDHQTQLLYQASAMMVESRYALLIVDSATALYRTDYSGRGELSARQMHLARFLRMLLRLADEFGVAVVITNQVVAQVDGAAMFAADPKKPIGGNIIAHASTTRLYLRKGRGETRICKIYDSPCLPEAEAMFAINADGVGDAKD
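System: human Rad51 nucleoprotein filaments preassembled on unlabelled ssDNA. Reagent: labelled 47-mer dsDNA for strand exchange. Schedule: 30-min compound preincubation and 15-min exchange, both room temperature. Measured by: FRET fluorescence dequenching, excitation 485 nm, emission 520 nm. Read-out: Fluorescence-based percent inhibition, control- and blank-normalised. Benchmarks: plate controls and plate blanks.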
HSV augment: HSV replication enhancement; HSV replication augmentation in cells, fold increase; maximum fold increase; 220,000 tested, 0.005% active; in the data active = maximum fold increase above about 1.5; inconclusive = no clear call, values can overlap the other calls; tested in PC3 cells
MDM2 E3 inh: inhibitors of human Mdm2 E3 ubiquitin ligase. Q00987. cell-based MDM2 ubiquitination luciferase reporter, 2 h; 0 = plate control, 100 = twice control, blank-subtracted. signal enhancement, % at 5 µM. 210,000 tested, 0.11% active;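 active = signal enhancement of 30% or more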;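 also: luminescence tracks abundance of the self-degrading MDM2-luciferase fusion protein; higher signal means inhibition of MDM2 E3 ligase activity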
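Assay system: mammalian cells stably expressing self-ubiquitinating, self-degrading MDM2 E3–luciferase fusion. Quantity: 2000 cells in each well. Medium: DMEM culture medium. Compound dosing: single-point 5 µM. Timing: cell settling 4 h, compound treatment 2 h, both 37 °C. Technique: luciferase luminescence. Read-out basis: percent signal gain over controls, blank-subtracted. Benchmarks: plate controls and plate blanks.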
HSF-1 act: increases HSF-1 driven luciferase reporter signal. 300,000 tested, 1.7% active. NIH3T3-HGL HSF-1 luciferase reporter, MG132, 8 h; 100% = twice DMSO control signal. AID 504408. activation, % at 9 µM;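 active = mean replicate activation of at least 50% with a set share of replicates each reaching 50%; inconclusive = only one of those two conditions met; inactive = mean below 50% and too few replicates reaching it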;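 also: 0% = median of the neutral control wells and 100% = twice that signal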
HSF1 inhib: HSF1 inhibition | activity change, negative = inhibition, % at 7.5 µM (by protocol) | 300,000 tested, 0.77% active | NIH3T3-HGL HSE-luciferase, MG132-induced, luminescence 8 h; stronger effect = lower value;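 active = more than half of replicate wells show activity change below -50%, luminescence cut by over half; inconclusive = some wells, but at most half, below -50%; inactive = no replicate well below -50%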;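 also: luciferase reports HSF-1 transcriptional activity via heat shock element; 0% = median of DMSO wells and -100% = zero luminescence signal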
An asterisk follows results filed as active; i = inactive; u = inconclusive; x = no result given. Sampled rows, rich in hits. Any-hit rate of the full collection: about 2.6%.

SMILES | Hsp70 act | Rad51 HR inh | HSV augment | MDM2 E3 inh | HSF-1 act | HSF1 inhib
CC(C)Nc1nnc(Sc2ccc(Cl)cc2[N+](=O)[O-])s1 | 0 | 0 | x | -8 | -60 | -50*
Cc1nc2sccn2c(=O)c1S(=O)(=O)NCC1CCN(Cc2ccccc2Cl)CC1 | x | x | x | x | 15 | 2
Nc1nc(NCCO)nc(NC2CCCCC2)c1[N+](=O)[O-] | x | x | x | x | -73 | -69*
Cc1ccc(C(=O)Nc2ccc3ccccc3n2)cc1 | x | x | x | x | 58* | 26
COc1ccc(C2CC(c3ccccc3)=NN2C(=O)c2cccs2)cc1 (stereo not drawn) | 0 | -7 | i | -2 | 71* | 51
CC1(C)CC(=O)C2=C(C1)Nc1cc3c(cc1C2c1ccc2c(c1)OCO2)OCO3 (stereo not drawn) | 0 | -3 | i | -8 | 62* | 29
CC(C)c1ccc(C2CC(=O)c3cnc(NC(=O)c4ccco4)nc3C2)cc1 (stereo not drawn) | x | x | x | x | 6 | 0
CCN(c1ccccc1)S(=O)(=O)c1ccc(NC(=O)c2nc(S(C)(=O)=O)ncc2Cl)cc1 | x | x | x | x | 14 | -2
CCCSc1nsc(NC(=O)Nc2ccc(F)cc2F)n1 | x | x | x | x | 68* | 53
CCC(CC)c1nnc(NC(=O)c2cc(-c3ccccc3)nc3ccccc23)s1 | 0 | -3 | i | -4 | -8 | 1
Oc1ccccc1N=Nc1nc(-c2ccccc2)c(-c2ccccc2)[nH]1 | -1 | -5 | i | 0 | 71* | 54
CC#CC(=O)N1CCC(CO)(CCc2ccccc2)CC1 | 0 | 4 | i | -3 | 4 | 2
CCN(C(=O)COC(=O)/C=C/c1cnc2ccccc2n1)c1ccccc1 | 0 | 13 | i | -11 | x | x
COc1ccc2nc(SCc3cccc(C)c3)nc(C)c2c1 | 0 | 1 | i | -10 | 95* | 48
CC(=O)O[C@]1(C(C)=O)CC[C@H]2[C@@H]3C=CC4=CC(=O)C=C[C@]4(C)[C@H]3CC[C@@]21C | x | x | x | x | 109* | 56
COc1ccccc1OC(C)C(=O)N(Cc1ccco1)C1CCS(=O)(=O)C1 (stereo not drawn) | x | x | x | x | 4 | -9
COc1ccc(OCC(=O)NNC(=O)C(=O)Nc2cc(OC)ccc2OC)cc1 | x | x | x | x | 16 | 0
S=C1Cc2ccccc2N1 | x | 3 | i | -6 | -78 | -77*
COc1ccc(N=CC2=C(O)c3ccccc3C2=O)cc1 | 0 | 4 | i | -79 | -18 | -25
COc1ccc(NC(=O)CN(C)C(=O)c2ccc(N3CCCCCC3)c([N+](=O)[O-])c2)cc1 | x | x | x | x | 67* | 23
CC(C)(C)C(=O)Nc1ccc(/C=C/C(=O)c2ccco2)cc1 | x | x | x | x | -23 | -25
COc1ccc2c(c1)CCc1c(C(=O)NCCN3CCOCC3)noc1-2 | 0 | -1 | i | -1 | -6 | 1
O=C(Cn1nc2ccccc2n1)N/N=C/c1ccc(F)cc1 | x | 7 | i | -11 | 0 | -5
Nc1ccc(C2=Nc3cccc4cccc(c34)N2)cc1 | 0 | -13 | x | -11 | 73* | 31
CCC(C)N(C(=O)c1csnn1)C(C(=O)NC1CCCC1)c1c(F)cccc1Cl (stereo not drawn) | x | x | x | x | -4 | -4
SMILES | Hsp70 act | Rad51 HR inh | HSV augment | MDM2 E3 inh | HSF-1 act | HSF1 inhib
CCOc1ccccc1-n1c(SCC(=O)Nc2ccccc2C(=O)O)nc2ccccc2c1=O | x | x | x | x | -75 | -74*
Cc1ccc(NC(=O)CSc2nnc(-c3ccncc3)o2)cc1C | 0 | x | i | -10 | -28 | -13
CC(C)CCNC(=O)CSc1nc2ccccc2c(=O)[nH]1 | 1 | -1 | i | -22 | 55* | 22
O=C(CC1SC(=O)N(c2ccccc2)C1=O)Nc1ccc(Cl)cc1 (stereo not drawn) | x | 14 | i | -4 | 6 | 24
CCOC(=O)c1ccc(-c2ccc(C=O)o2)cc1 | x | -3 | i | -102 | 33 | 26
O=c1c2ccccc2nc(SCc2nnc(-c3ccccc3Br)o2)n1Cc1ccco1 | 0 | -5 | i | -2 | 97* | 64
Cc1c(NC(=O)C(C)N2CC(C)OC(C)C2)c(=O)n(-c2ccccc2)n1C (stereo not drawn) | 0 | -4 | i | -14 | 60* | 16
COc1ccc(S(=O)(=O)N2CCOC2CNC(=O)C(=O)NCc2ccccc2Cl)cc1 (stereo not drawn) | x | x | x | x | 2 | -2
CS(=O)(=O)c1sc(C#N)c2c1C(=O)CC(c1ccccc1)C2 (stereo not drawn) | x | -7 | i | -19 | 89* | 72
Clc1ccc2nc(CSc3nnc4ccccn34)cn2c1 | 0 | -14 | i | 0 | 68* | 27
CC1CCCCN1C(=O)COc1ccccc1F (stereo not drawn) | 0 | -6 | i | -4 | 56* | 19
CCOc1ccc(CCNC(=O)COn2nnc3ccc(S(=O)(=O)N4CCOCC4)cc32)cc1OCC | x | x | x | x | -13 | 0
CCCOC(=O)c1ccc(-c2ccc(C=O)o2)cc1 | 0 | x | i | 2 | 66* | 29
Cc1ccc(C(=O)/C=C/c2ccc3c(c2)OCO3)o1 | 0 | -1 | i | -2 | 60* | 41
CC(C)c1ccc(N(CC(=O)NC2CCCC2)C(=O)CCC(=O)Nc2nccs2)cc1 | x | x | x | x | 24 | 11
CN(Cc1ccccc1F)C(=O)COc1ccc(C(=O)c2ccccc2)cc1 | x | x | x | x | -2 | -2
CC(C)CN(C(=O)CCCOc1ccc(Cl)cc1Cl)c1c(N)n(Cc2ccccc2)c(=O)[nH]c1=O | x | x | x | x | 33 | 10
Cc1ccc(C(=O)Nc2cccnc2Cl)cc1Cl | x | x | x | x | 59* | 20
O=C(COC(=O)Cc1n[nH]c(=O)c2ccccc12)Nc1c(Cl)cccc1C(F)(F)F | x | x | x | x | 3 | -6
COCc1nc2sc3c(c2c(=O)[nH]1)CCCC3 | 0 | -2 | i | 5 | -5 | 1
COc1ccc(/C(O)=C2/C(=O)C(=O)N(CCN3CCNCC3)C2c2cccc([N+](=O)[O-])c2)cc1 (stereo not drawn) | x | x | x | x | -6 | -6
COc1cc(/C=N/Nc2nc3ccccc3[nH]2)ccc1O | 0 | x | i | x | 344* | 333
Cc1ccc(-c2nc3c(c(=O)[nH]c(=O)n3Cc3ccccc3)n2Cc2ccccc2)o1 | 0 | -58 | i | 5 | 62* | 20
Cc1cc2cc(CCNC(=O)c3cccs3)c(=O)[nH]c2cc1C | 1 | x | x | x | 58* | 44
Cc1nc(/C(N)=N/OC(=O)Cc2ccccc2)no1 | 0 | 11 | i | 1 | 57* | 19

From PubChem BioAssay
